Experimental data: PMC10245909 (bioRxiv, 2023)
pEC50: −log10 of the molar value. Counter-ions that a name gives are not always drawn.

How the values were obtained:
C. parvum [1] = assay: Initial screen of gut metabolites on C. parvum growth in HCT-8 cells; format: cell-based, Cryptosporidium parvum; conditions: 24 hpi, metabolite at 1 mM (0.1 mM for bile acids/salts)
Procedure, shortened: (§1)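 Confluent HCT-8 cells (1.5 × 10^5/well, grown ~24 h) were infected with 5 × 10^5 bleached oocysts together with a single metabolite diluted in culture medium (1 mM or 0.1 mM) for 24 h. Parasite and host cell numbers are given as ratios to PBS control wells on the same plate. Each metabolite was run in triplicate across six separate experiments.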

HCT-8 cells [2] = assay: Host nuclei in growth assay with mitochondrial inhibitors; format: cell-based, human; conditions: for host cell toxicity at Cp-inhibitory levels: HCT-8, 24 h, at EC50 levels
Procedure, shortened: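 Confluent HCT-8 cells (1.5 × 10^5/well) were infected with 1 × 10^5 bleached oocysts and exposed ~24 h to test compounds, serially diluted 1:2 from 40 μM (final, 1% DMSO). Cells were fixed in 4% formaldehyde, permeabilized/blocked in 0.1% Triton-X/1% BSA, Hoechst-stained and counted, with values relative to the 1% DMSO control mean. Four replicates (2 technical × 2 experiments).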

C. parvum [3] = assay: C. parvum growth assay in HCT-8 cells; format: cell-based, Cryptosporidium parvum; conditions: for pEC50: HCT-8, 24 h; for Cp infection, treatment started 4 hpi: 4 – 24 hpi; for Cp growth, treatment 0 – 4 hpi only: first four hours of infection only
AhR = conditions: cited from earlier work
[4] = test system: AhR target genes AhRR and CYP1A1; conditions: HCT-8 AhR KO 1 and KO 2, VAF347 500 nM, 24 h
C. parvum [5] = assay: Metabolite treatment of C. parvum-infected GKO mice; format: in vivo, mouse
C. parvum [6] = assay: Air-liquid interface; format: cell-based, Cryptosporidium parvum; conditions: for time after washout to significant recovery in Cp growth: treated 48 h at EC50 concentration; for pEC50 / EC90: Cryptosporidium parvum; for pEC50: read-out: EC50 for Cp in ALI cultures; for EC90: read-out: EC90 for Cp in ALI cultures
Procedure, shortened: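 ALI transwells were coated with 10% Matrigel and seeded with irradiated mouse 3T3 fibroblasts (8 × 10^4/transwell). Top medium was removed after 7 days, and 5 × 10^4 oocysts were added on top 3 days later. After ~4 h the tops were washed twice with DPBS and day-0 wells scraped. Test compound at three levels or 1% DMSO went in the bottom medium for ~48 h, then transwells moved to normal medium. Parasite genome eq. by DNA extraction, normalized to DMSO at each time point; six replicates (3 technical × 2 experiments).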

C. parvum [7] = assay: Antibody and EdU labeling of C. parvum life cycle stages in HCT-8 cells; format: cell-based, Cryptosporidium parvum; conditions: EC90 concentrations; for life cycle stage progression: first 24 hpi, EdU pulses
Cp mitosome = assay: Mitotracker CMXRos staining of C. parvum mitosome; format: cell-based, Cryptosporidium parvum; conditions: 2 x EC90 indole 1.76 mM, 7CNI 1 mM, CCCP 10 μM; 2 h or 24 h
Procedure, shortened: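 HCT-8 cells on coverslips were infected with 5 × 10^5 oocysts, washed twice with DPBS, and exposed in 1% DMSO medium either 22–24 hpi (2 h) or continuously to 24 hpi. MitoTracker Red CMXRos (50 nM final) was added 45 min before fixation at 24 hpi. Staining used 1E12 with Alexa Fluor 488 secondary plus Hoechst. Four replicates (2 technical × 2 experiments).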

C. parvum [8] = assay: C. parvum growth assay in HCT-8 AhR KO cell lines; format: cell-based, Cryptosporidium parvum; conditions: HCT-8 AhR KO cells, 24 h, indole 1 mM, 4HI 1 mM
HCT-8 cells [9] = assay: Seahorse metabolic assays; format: cell-based, human; conditions: 18 h
HCT-8 cells [10] = assay: Host cell numbers in the initial metabolite screen; format: cell-based, human; conditions: metabolite at 1 mM, 24 h
Procedure, shortened: as §1

C. parvum [11] = conditions: neonatal mice, only when gut microflora present; cited from earlier work
C. parvum [12] = conditions: dietary supplementation, malnourished neonatal mice; cited from earlier work
[13] = Cryptosporidium parvum, HCT-8, read-out: EC90 for Cp, HCT-8 cells
[14] = Cryptosporidium parvum, read-out: Cp EC50
[15] = indole 0.5-2 mM, 7CNI 0.25-1 mM

O=C(O)Cc1c[nH]c2ccc(O)cc12 [5-hydroxyindole-3-acetic acid]
effect on Cp growth (Cp numbers relative to PBS control) (C. parvum [1]): no effect

CC[C@H]1/C=C/C=C/C[C@@H](C)[C@H](O)[C@@](C)(O)C(=O)[C@@H](C)[C@H](O)[C@@H](C)C(=O)[C@@H](C)[C@H](O)[C@@H](C)/C=C/C(=O)O[C@@H]2[C@H](C)[C@H](CC1)O[C@]1(CC[C@H](C)[C@H](C[C@@H](C)O)O1)[C@H]2C [oligomycin, reference compound]
host cell toxicity at Cp-inhibitory levels (HCT-8 cells [2]): not due to host cell toxicity
pEC50 (C. parvum [3]; Cryptosporidium parvum, read-out: Cp EC50, OxPhos inhibitors): 4.69

Cc1cccc2[nH]ccc12 [4-methylindole]
AhR signaling in vitro (AhR): activate AhR signaling

C[C@H](CCC(=O)O)[C@H]1CC[C@H]2[C@@H]3CC[C@@H]4C[C@H](O)CC[C@]4(C)[C@H]3C[C@H](O)[C@]12C [deoxycholate, sodium deoxycholate]
effect on Cp growth (Cp numbers relative to PBS control) (C. parvum [1]): significantly inhibited

FC(F)(F)c1ccc(Nc2nccc(-c3cccc(Cl)c3)n2)cc1 [VAF347]
CYP1A1 gene expression in AhR KO lines [4]: lost the ability to upregulate CYP1A1 gene expression

N#Cc1cccc2cc[nH]c12 [7-cyanoindole]
survival rate (C. parvum [5]; 50 mg/kg BID 7 days): did not significantly increase survival rate
mean Cp oocysts per mg feces by 9 dpi (C. parvum [5]; 50 mg/kg BID 7 days, after end of treatment): rebounded
body weight vs vehicle- or indole-treated mice (C. parvum [5]; 50 mg/kg BID, 5 and 7 dpi): weighed significantly more
time after washout to significant recovery in Cp growth (C. parvum [6]; ALI): 4 days
pEC50 (C. parvum [6]): 3.42
EC90 (C. parvum [6]): 688 µM
EC90 (C. parvum [3]; [13]): 500 µM
Cp infection, treatment started 4 hpi (C. parvum [3]; EC90 concentrations): significantly inhibited Cp infection
Cp growth, treatment 0 – 4 hpi only (C. parvum [3]; EC90 concentrations): neither indole nor 7CNI inhibited Cp growth
life cycle stage progression (C. parvum [7]): delayed progression through sequential life cycle stages

Cc1ncc(CO)c(C=O)c1O [pyridoxal hydrochloride]
effect on Cp growth (Cp numbers relative to PBS control) (C. parvum [1]): significantly inhibited
pEC50 (C. parvum [3]; [14]): 3.67
Fold selectivity (host EC50 divided by Cp EC50) (C. parvum [3]; HCT-8 cells): 44.6 fold

c1ccc2[nH]ccc2c1 [indole]
Mitotracker staining of Cp mitosomes (Cp mitosome): significantly decreased Mitotracker staining
Cp sensitivity in AhR KO cells (C. parvum [8]): remained sensitive
basal and stressed respiratory rate in HCT-8 WT and AhR KO cells (HCT-8 cells [9]; indole 0.5, 1, 2 mM, stressed = after FCCP and oligomycin): significantly impaired in a dose-dependent manner
basal and maximal levels of mitochondrial respiration (OCR) (HCT-8 cells [9]; indole 0.5, 1, 2 mM, 7CNI 0.25, 0.5, 1 mM, dose-dependent): significantly reduced
ATP production rate by glycolysis (HCT-8 cells [9]; [15]): remained similar
ATP production rate by the mitochondria (HCT-8 cells [9]; [15]): significant reduction
spare respiratory capacity (HCT-8 cells [9]; [15]): diminished
total ATP production rate (HCT-8 cells [9]; [15]): lower total ATP production rate
median survival time (C. parvum [5]; 50 mg/kg BID 7 days, vehicle 11 dpi): 17 dpi
Cp oocysts shed in feces (C. parvum [5]; 50 mg/kg oral gavage twice daily 7 days, by 5 dpi): no effect
Cp growth recovery after washout, 2 x EC90 (C. parvum [6]; ALI, treated 48 h at 2 x EC90 concentration): no recovery
time after washout to significant recovery in Cp growth (C. parvum [6]; ALI): 2 days
Cp growth recovery after washout, EC90 (C. parvum [6]; ALI, treated 48 h at EC90 concentration): Some growth recovery (though not significant)
pEC50 (C. parvum [6]): 3.24
EC90 (C. parvum [6]): 1890 µM
pEC50 (C. parvum [3]; [14]): 3.39
EC90 (C. parvum [3]; [13]): 880 µM
Cp infection, treatment started 4 hpi (C. parvum [3]; EC90 concentrations): significantly inhibited Cp infection
Cp growth, treatment 0 – 4 hpi only (C. parvum [3]; EC90 concentrations): neither indole nor 7CNI inhibited Cp growth
Cp infection after pre-treatment of host cells (C. parvum [3]; EC90 concentrations, host cells pre-treated 20 h before infection): did not affect subsequent Cp infection
EC90 (C. parvum [3]; read-out: EC90 for Cp, HCT-8 cells): 877 µM
morphology of mature merozoites (1E12 labeling) (C. parvum [7]; 22 h): did not observe any obvious morphological defects
time until which total number of Cp did not significantly differ from DMSO (C. parvum [7]; HCT-8, start of second round of merogony): ~ 16 hpi
life cycle stage progression (C. parvum [7]): delayed progression through sequential life cycle stages

CCCCC[C@H](O)/C=C/[C@H]1[C@H](O)CC(=O)[C@@H]1C/C=C\CCCC(=O)O [prostaglandin E2]
host toxicity in screen (HCT-8 cells [10]): significant host toxicity

propionic
effect on Cp growth (Cp numbers relative to PBS control) (C. parvum [1]): impair growth

fumaric
effect on Cp growth (Cp numbers relative to PBS control) (C. parvum [1]): impair growth

N#CC(C#N)=NNc1cccc(Cl)c1 [CCCP, carbonyl cyanide m-chlorophenyl hydrazone]
Mitotracker staining of Cp mitosomes (Cp mitosome): decreases Mitotracker staining
host toxicity at high concentration (HCT-8 cells [2]; HCT-8, 40 μM and 20 μM): observed host toxicity
host cell toxicity at Cp-inhibitory levels (HCT-8 cells [2]): not due to host cell toxicity

C[C@H](CCC(=O)O)[C@H]1CC[C@H]2[C@@H]3CC[C@@H]4C[C@H](O)CC[C@]4(C)[C@H]3CC[C@]12C [lithocholic acid]
host toxicity in screen (HCT-8 cells [10]): significant host toxicity
effect on Cp growth (Cp numbers relative to PBS control) (C. parvum [1]): significantly inhibited

poly(I:C)
C. parvum load (C. parvum [11]): reduced C. parvum load

C[C@H](CCC(=O)O)[C@H]1CC[C@H]2[C@@H]3CC[C@@H]4C[C@H](O)CC[C@]4(C)[C@H]3C[C@H](O)[C@]12C [deoxycholic acid]
host toxicity in screen (HCT-8 cells [10]): significant host toxicity

COc1cccc2cc[nH]c12 [7-methoxyindole]
AhR signaling in vitro (AhR): activate AhR signaling

Cc1ccc2cc[nH]c2c1 [6-methylindole]
AhR signaling in vitro (AhR): activate AhR signaling

N=C(N)NCCC[C@H](N)C(=O)O [arginine]
severity of C. parvum infection (C. parvum [12]): decrease severity of C. parvum infection

Oc1cccc2[nH]ccc12 [4-hydroxyindole]
effect on Cp growth (Cp numbers relative to PBS control) (C. parvum [1]): significantly inhibited
pEC50 (C. parvum [3]; [14]): 2.90
